Screening results (PubChem)
Env fusion inh: inhibitors of HIV Env-mediated cell fusion; AID 651610; hit rate 1.1% among 360,000; HeLa-JRFL Env/CEM21 cell fusion, luciferase; inhibition, % at 12.3 µM;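 active = mean replicate inhibition score of at least 50 and every replicate individually at or above 50; inconclusive = only one of the two criteria met; inactive = mean below 50 and not all replicates reaching 50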;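 also: 0% = plate neutral controls and 100% = maraviroc near 300 nM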
AF4-AF9 inh: blocks AF4 peptide binding to human AF9. P42568. AlphaScreen, biotin-AF4 peptide binding to FLAG-AF9. inhibition, % at 10 µM. hit rate 0.47% among 350,000. AID 651704;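 active = every replicate reaching a set inhibition limit, whatever the replicate mean, cut at about 25% in these data; inconclusive = mean inhibition reaches that limit but some replicates miss it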;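 also: 0% = plate neutral control median and 100% = total signal loss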
Target sequence (P42568 whole entry, looked up): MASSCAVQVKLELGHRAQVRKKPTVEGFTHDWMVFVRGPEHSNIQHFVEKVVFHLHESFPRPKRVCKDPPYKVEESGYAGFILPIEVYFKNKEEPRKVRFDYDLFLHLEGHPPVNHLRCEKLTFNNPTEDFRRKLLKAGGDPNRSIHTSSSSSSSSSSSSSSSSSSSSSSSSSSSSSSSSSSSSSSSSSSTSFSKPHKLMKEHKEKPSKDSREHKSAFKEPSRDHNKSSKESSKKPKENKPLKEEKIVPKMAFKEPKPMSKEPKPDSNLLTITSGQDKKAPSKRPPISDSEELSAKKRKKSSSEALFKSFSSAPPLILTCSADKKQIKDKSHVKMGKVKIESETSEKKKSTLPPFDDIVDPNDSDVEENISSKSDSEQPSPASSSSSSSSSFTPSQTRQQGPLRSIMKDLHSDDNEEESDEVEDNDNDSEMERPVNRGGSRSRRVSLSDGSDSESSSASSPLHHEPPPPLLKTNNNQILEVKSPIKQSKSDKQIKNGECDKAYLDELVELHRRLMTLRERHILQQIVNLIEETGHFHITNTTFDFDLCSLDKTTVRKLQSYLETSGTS
EWS-Fli inh: blocks EWS/Fli oncoprotein-driven transcription; A673 NR0B1-luciferase reporter, viability-normalised; inhibition, % at 12.6 µM; hit rate 0.67% among 350,000; AID 651661;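 active = mean inhibition of at least 50% after viability correction, with every replicate also passing that limit; inconclusive = mean reaches 50% but only one of two replicates passes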;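 also: firefly luciferase signal divided by Alamar Blue viability fluorescence both relative to DMSO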
Glyco luc inh: N-linked glycosylation inhibition | reporter increase, % at 12.5 µM | D54 ERlucT glycosylation luciferase reporter, 24 h; percent of 100 nM tunicamycin response | hit rate 0.23% among 360,000;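 active = mean luciferase reporter signal, scaled so untreated is 0 and the glycosylation-blocking control 100, at or above a set limit in every replicate; inconclusive = mean reaches the limit but not every replicate does; inactive = mean below the limit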;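 also: luciferase carries N-glycosylation sites so blocking glycosylation raises the light; 0% = median of neutral control wells and 100% = median of 100 nM tunicamycin wells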
PAX8 inh HTS: lowers PAX8-driven luciferase in RMG-I cells | RMG-I TPO-luciferase reporter, SteadyGlo, 24 h | inhibition, % at 12.6 µM | hit rate 1.2% among 360,000 | AID 652154;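 active = mean replicate inhibition at least 60% with every replicate also reaching 60%; inconclusive = only one of the two criteria is met; inactive = mean below 60% and not all replicates reaching 60%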;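 also: luciferase light reporting Pax8 driven TPO promoter activity; plate controls were median of neutral control wells for no effect and mitoxantrone controls for full effect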
FN deposit inh: fibronectin deposition inhibition; AID 743247; inhibition, % at 12.6 µM; AH1F fibroblasts, Alexa488-fibronectin deposition fluorescence, overnight; hit rate 0.086% among 350,000;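 active = mean inhibition across replicates of 30% or more, regardless of how many single replicates reach that level; inconclusive = mean under 30% yet at least half of replicates reach 30%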;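 also: positive control wells lacked labelled fibronectin entirely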
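Measured by – fluorescence 485/525 nm · System – AH1F fibroblast monolayer, labelled fibronectin deposition · Amount – 10000 cells per well · Buffer or medium – serum-reduced DMEM (2% serum) · Doses – single dose, pinned · Also added – fluorescent fibronectin at 24 nM final · Schedule – 1 h cell attachment, overnight exposure to compound and label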
AlphaScreen intf: counter-screen: AlphaScreen signal interference | AC50, µM (titrated, usually from 12 µM), for inactives: top-dose activity change, negative = inhibition | AID 720494 | hit rate 45% among 530 | signal luminescence | shares compounds with AF4-AF9 inh; cut-off not given, nearly all actives have AC50 up to about 14 µM
An asterisk follows results filed as active; ? = inconclusive; · = not tested or not shown; ! = not active in a repeat; [ ] = remark or other dose. Sampled rows, rich in hits. Any-hit rate of the full collection: about 2.5%.

SMILES	Env fusion inh	AF4-AF9 inh	EWS-Fli inh	Glyco luc inh	PAX8 inh HTS	FN deposit inh	AlphaScreen intf
O=C(c1ccc(-c2cc(O)c3ncccc3c2)cc1)N1CCNCC1	·	91.9*	-53.2	-5.1	-31.5	-14.7	3.93µM*
Nc1[nH]n(-c2ccccc2)c(=O)c1N=Nc1ccc2c(c1)OCCO2	-123.3	39.3*	20.9	-16.1	-63.2	·	-21.9%
O=C(C[C@H]1CC[C@@H]2[C@H](COC[C@@H](O)CN2S(=O)(=O)c2ccccc2)O1)NCC1CCCCC1	·	39.3*	1.9	·	3.0	·	-18.5%
CO[C@H]1CN(C)C(=O)c2ccc(NC(=O)C3CC3)cc2OC[C@@H](C)N(Cc2nccs2)C[C@H]1C	·	-2.1	-5.3	·	-7.5	-8.0	·
COc1ccc(S(=O)(=O)N(C)C[C@@H]2OCCCC[C@H](C)Oc3ccc(NC(=O)Nc4cccc5ccccc45)cc3C(=O)N([C@H](C)CO)C[C@H]2C)cc1	9.9[16.7 µM]	-13.9	-3.7	·	3.1	·	·
CNC(=O)C[C@H]1CC[C@H]2[C@H](COc3ccc(NC(=O)C4CC4)cc3C(=O)N2C)O1	-3.5[16.7 µM]	·	-8.8	·	-17.9	-1.1	·
S=C(c1ccc(-c2cccc(Cl)c2)o1)N1CCOCC1	·	29.5*	-72.1	-6.5	·	·	-12.4%
Cc1ccc2oc(C(=O)N3CCCCCC3)c(C)c2c1	·	-0.3	-71.2	-3.4	·	-3.7	·
Cc1ccc(-c2ccc(CN3C(CC(C)C)C(=O)N(Cc4cn(CC5CCCCC5)nn4)CCS3(=O)=O)cc2)cc1 (stereo not drawn)	6.5	-2.7	-7.9	-2.5	32.1	5.0	·
C[C@@H]1CN([C@@H](C)CO)S(=O)(=O)c2ccc(C#C[C@@H](C)O)cc2O[C@H]1CN(C)CC1CCCC1	-52.1[16.7 µM]	-18.5	24.6	·	-19.1	6.4	·
O=c1cc(-c2ccc(O)cc2)oc2c1ccc1ccccc12	·	0.0	-16.1	-3.2	-52.0	7.7	·
CN1\C(=C/C=C/C=C/C=[N+](C)C)C(C)(C)c2ccccc21	32.9	40.8*	65.6*	-2.8	51.2	-9.4	9.84µM*
COc1ccc(NC(=O)c2ccc(-c3ccc(-c4noc(C)n4)cc3C)cc2)cc1N1CCN(C)CC1	7.4	38.3*	9.0	-3.5	32.5	-8.9	12µM*
C[C@@H]1CN([C@@H](C)CO)C(=O)Cc2cc(NC(=O)c3ccncc3)ccc2O[C@H]1CN(C)C(=O)Nc1ccc2c(c1)OCO2	-6.5[16.7 µM]	-2.5	8.4	·	·	·	·
C[C@@H]1CCCCO[C@H](CN(C)C)[C@H](C)CN([C@H](C)CO)C(=O)c2cc(NS(=O)(=O)c3cccs3)ccc2O1	11.7[16.7 µM]	0.2	-12.8	·	-1.9	0.3	·
COc1ccc2nc3ccccc3nc2c1N	-55.4	?	-124.0	3.6	-53.7	4.9	12µM*
CCOC(=O)C1CCCN(C2=C(NS(=O)(=O)c3ccc(Br)cc3)C(=O)c3ccccc3C2=O)C1 (stereo not drawn)	12.5	52.0*	2.7	5.9	-1.5	11.7	-19.6%
C[C@H]1CN([C@@H](C)CO)C(=O)CCCn2cc(nn2)CO[C@H]1CN(C)C(=O)Cc1ccccc1	·	·	4.3	·	0.2	-0.5	·
COc1ccc(Nc2nc3[nH]c(=O)cc(O)c3s2)cc1	9.9	-3.6	-3.2	-7.9	26.8	10.0	·
O=C(O)C[C@H]1C=C[C@@H](NC(=O)Nc2ccccc2)[C@H](CO)O1	54.0[16.7 µM]	-0.5	0.2	·	8.3	-17.2	·
COc1ccc(N2CCN(CCCNC(=O)CCC(=O)N3CCOc4ccc(Cl)cc43)CC2)cc1	23.3	38.4*	-1.8	-0.8	1.7	12.3	12µM*
Cc1cc(C)cc(OCC(O)CN2CCC(CN3C(=O)c4cccc5cccc(c45)C3=O)CC2)c1 (stereo not drawn)	3.4	29.7*	28.8	-0.3	67.4*	-1.1	-33.1%
CC(C)CC#Cc1cnc2c(c1)C(=O)N([C@@H](C)CO)C[C@H](C)[C@@H](CN(C)C(=O)C1CCOCC1)O2	-0.5[16.7 µM]	-2.2	1.5	·	·	·	·
CN(C)C(CNC(C(=O)Nc1ccc([N+](=O)[O-])cc1Br)c1ccccc1)c1ccccc1 (stereo not drawn)	30.7	34.9*	8.6	-3.8	0.5	-2.8	-23.4%
CN(C)CC/C=C1/c2ccc(F)cc2Sc2ccc(Cl)cc21	7.6	36.3*	-8.4	-5.0	-16.0	16.0	-31.2%
SMILES	Env fusion inh	AF4-AF9 inh	EWS-Fli inh	Glyco luc inh	PAX8 inh HTS	FN deposit inh	AlphaScreen intf
COc1ccc(NCc2nn(CC(=O)c3ccc(Br)cc3)c3[n+]2CCCCC3)cc1	-4.8	30.1*	-5.6	0.7	-7.5	2.0	-42.6%
CN1CCN(C(c2ccc(Br)cc2)c2cc(Cl)c3cccnc3c2O)CC1 (stereo not drawn)	-12.8	83.5*	·	37.0*	40.3	-4.6	2.8µM*
COc1ccc(NC(=O)N(C)C[C@H]2OCCCC[C@H](C)Oc3ccc(NC(=O)NC(C)C)cc3C(=O)N([C@H](C)CO)C[C@@H]2C)cc1	14.1[16.7 µM]	-3.4	-3.5	·	-9.2	·	·
Cc1ccc2nc(/C(C#N)=C/c3ccc(O)c(O)c3)[nH]c2c1	-64.7	0.5	-27.3	5.9	-19.2	-7.8	·
O=C(C[C@H]1CC[C@H](NC(=O)NC2CCCCC2)[C@H](CO)O1)NCc1ccccc1	8.6[16.7 µM]	-3.2	1.6	·	-13.7	-22.4	·
COC(=O)C1=C(N)Oc2cc(C)n(CC3CCCO3)c(=O)c2C1c1ccccc1OC (stereo not drawn)	·	·	·	0.4	·	·	·
N=C(N)c1ccc(/C=C/c2ccc(C(=N)N)cc2O)cc1	0.6	60.6*	3.2	0.9	27.9	-3.9	-29.2%
C[C@H]1CN([C@@H](C)CO)C(=O)Cc2cc(NC(=O)Nc3cccc4ccccc34)ccc2O[C@@H]1CN(C)C(=O)Nc1ccc2c(c1)OCO2	-13.9[16.7 µM]	0.2	-10.7	·	8.2	·	·
Oc1ccccc1C=NCCN1CCN(CCN=Cc2ccccc2O)C1c1ccccc1O (stereo not drawn)	-1.4	30.4*	3.7	-2.7	7.0	·	13.0%
CC1(C)Cc2c(sc3c2c(=O)n(-c2ccc(Cl)cc2)c(=O)n3CC(N)=O)CO1	-9.7	·	6.4	-0.1	8.8	-0.1	·
C[C@@H]1CN([C@H](C)CO)C(=O)Cc2cc(N(C)C)ccc2O[C@H]1CN(C)Cc1ccc(Oc2ccccc2)cc1	53.3[16.7 µM]	43.2*	-13.7	·	-49.4	·	-39.5%
Cc1ccc(C)c(S(=O)(=O)N2CCN(Cc3ccc(O)c4ncccc34)CC2)c1	27.6	82.0*	23.4	-10.7	72.9*	-1.9	-31.1%
COc1ccc(-c2cc(NC=O)c3ncc(-c4cccc(C(=O)NCCN(C)C)c4)n3c2)cc1	-41.1	26.3*	-10.3	-6.3	-4.6	·	-25.4%
S=C(NN=C(c1ccccc1)c1ccccn1)N(Cc1ccccn1)Cc1ccccn1	76.2*	53.2*	6.5	-15.0	·	3.5	7.98µM*
Cc1cc(/C=N/n2cnnc2)c(C)n1-c1ccc(Cl)cc1	-31.7	·	·	-2.2	20.0	-2.0	·
COc1cccc(OCC(O)CN2CCC(CN3C(=O)c4cccc5cccc(c45)C3=O)CC2)c1 (stereo not drawn)	-1.1	33.8*	27.5	18.6	29.2	2.4	-10.1%
O=C(Cc1ccncc1)N1C[C@@H]2N[C@H](C1)C2c1ccc(-c2ccccc2)cc1 (stereo partly drawn)	·	-1.7	2.5	·	-3.5	-7.1	·
O=c1c(O)c(-c2ccccc2)oc2cc(O)cc(O)c12	·	1.1	-17.7	-5.3	·	·	·
CO[C@@H]1CN(C)C(=O)c2cc(NC(=O)CC(F)(F)F)ccc2OC[C@H](C)N(C(=O)C2CCOCC2)C[C@H]1C	·	-7.3	-6.3	·	·	-5.0	·
O=C(NCCCN1CCCC1=O)C1CCN(S(=O)(=O)c2cccc(C(F)(F)F)c2)CC1	-67.8	27.1*	-0.6	-1.5	-4.6	-10.0	-10.8%
CCOc1ccc(NCc2cccn2-c2nnc(N3CCC(C(=O)NCCCN4CCCCC4CC)CC3)s2)cc1 (stereo not drawn)	4.1	38.2*	14.0	-2.6	4.4	-2.3	10.5µM*
CCCCCN=C(N)N/N=C/c1c[nH]c2ccc(OC)cc12	2.1	35.0*	57.3*	-19.5	106.5*	17.8	-39.3%
O=C(O)c1ccc(Cn2cc(/C=C\[N+](=O)[O-])c3ccccc32)o1	31.3	5.0	21.0	2.1	21.9	-6.2	·
